Assay results collected from several papers.
Compare with care: the assays were run in different laboratories.
Abl2: Abl2 (Mus musculus, UniProt Q4JIM5)
Si: Sucrase-isomaltase, intestinal (Si, Rattus norvegicus, UniProt P23739)
BRD1 bromodomain: Bromodomain-containing protein 1, bromodomain (BRD1, Homo sapiens, UniProt O95696)

SMILES | target | test | test system | setting | quantity | value
CCCOc1ccc(OC)c(F)c1C(=O)c1ccc(C(=O)N[C@@H]2CNC[C@H]2NC(=O)c2ccc3[nH]ncc3c2)cc1 | Abl2 | enzyme activity, inhibitor |  | 10 µM | remaining activity | 87%
Cc1ccc(C(=O)Nc2ccc(CN3CCN(C)CC3)c(C(F)(F)F)c2)cc1C#Cc1cnc2cccnn12 | Hormonally up-regulated neu tumor-associated kinase (HUNK, Homo sapiens, UniProt P57058) | enzyme activity, inhibitor |  | 23.5 nM | remaining activity | 94%
O=C1OC[C@H]2OC(=O)c3cc(O)c(O)c(O)c3-c3c(O)c(O)c(O)c4c3C(=O)O[C@H]([C@H]3OC(=O)c5c-4c(O)c(O)c(O)c5[C@H]3O)[C@@H]2OC(=O)c2cc(O)c(O)c(O)c2-c2c1cc(O)c(O)c2O | Si | enzyme activity, inhibitor |  | 100 µg/mL | inhibition | 48.3%
CC(C)(C)c1nc2c(s1)c1nc(N)ncc1c1ccc(NS(=O)(=O)c3c(F)cccc3F)c(F)c12 | Eukaryotic translation initiation factor 2-alpha kinase 1 (EIF2AK1, Homo sapiens, UniProt Q9BQI3) | enzyme activity, inhibitor, radiometric |  | 1 µM | remaining activity | 69%
O=C(O)C(=O)Cc1ccccc1 | D-dopachrome decarboxylase (Homo sapiens, UniProt P30046) | enzyme activity, substrate |  |  | Km | 2400 µM
Cn1c2c(c3ccc(Cl)c(Cl)c31)C(C#N)C1(CCOCC1)NC2=O (stereo not shown) | Rhodopsin kinase GRK1 (GRK1, Homo sapiens, UniProt Q15835) | thermal stability, DSF |  | 10 µM | ΔTm | 0.4 °C
Cc1ccc(NC(=O)c2ccc(C)c(C(F)(F)F)c2)cc1C#Cc1nn(C2CCC(O)CC2)c2ncnc(N)c12 (stereo not shown) | Abl2 | cell-free assay |  | 10 µM | remaining signal | -1%
Oc1ccc(-c2nc(-c3ccncc3)c(-c3ccc(F)cc3)[nH]2)cc1 | BRD1 bromodomain | thermal stability, DSF |  | 10 µM | ΔTm | 0.46 °C
O=c1c(O[C@@H]2O[C@@H](CO)[C@H](O)[C@H]2O)c(-c2ccc(O)c(O)c2)oc2cc(O)cc(O)c12 | Si | enzyme activity, inhibitor |  | 100 µg/mL | inhibition | 52.4%
Cc1cnc(Nc2ccc(OCCN3CCCC3)cc2)nc1Nc1cccc(S(=O)(=O)NC(C)(C)C)c1 | BRD1 bromodomain | thermal stability, DSF |  | 10 µM | ΔTm | 0.51 °C
O=c1c(O[C@@H]2O[C@H](CO)[C@@H](O)[C@H](O)[C@H]2O)c(-c2ccc(O)c(O)c2)oc2cc(O)cc(O)c12 | Si | enzyme activity, inhibitor |  | 100 µg/mL | inhibition | 54.6%
Nc1ncnc2occ(-c3ccc(NC(=O)Nc4cc(C(F)(F)F)ccc4F)cc3)c12 | Serine/threonine-protein kinase RIO2 (RIOK2, Homo sapiens, UniProt Q9BVS4) | cell-free assay, inhibitor |  | 20 µM | remaining signal | 8.5%
C=C(C)[C@@H]1CCC(C)=C[C@H]1c1c(O)cc(CCCCC)cc1O | Polyunsaturated fatty acid lipoxygenase ALOX12 (ALOX12, Homo sapiens, UniProt P18054) | enzyme activity in cells, inhibitor | PMNL | 10 µM | remaining activity | 131%
O=C(c1ccc(F)cc1)N(Cc1ccccc1)C1CCCCC1 | Estrogen receptor (ESR1, Homo sapiens, UniProt P03372) | cell-free assay |  | 10 µM | inhibition | 32%
CCOCc1nc(O)c(-c2nnc(Cc3ccc(Cl)cn3)o2)c(O)c1-c1c(OC)cccc1OC | Apelin receptor (APLNR, Homo sapiens, UniProt P35414) | binding, radioligand |  |  | koff | 0.00075 s⁻¹
CNC(=O)c1cc(Oc2ccc(NC(=O)Nc3ccc(Cl)c(C(F)(F)F)c3)cc2)ccn1 | Abl2 | enzyme activity, inhibitor |  | 0.3 µM | inhibition | 16%
